{"source": "ChEMBL document CHEMBL3091272", "about": "“Caesalminaxins A-L, cassane diterpenoids from the seeds of Caesalpinia minax” (J Nat Prod, 2013)", "type_in_all_cases": "functional, cell-based", "key": {"[1]": {"system": "HepG2", "assay": "Cytotoxicity against human HepG2 cells after 24 to 72 hrs by MTT assay", "procedure,_shortened": "(§1)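 Cells seeded at 5 × 10^4 cells/mL and held 24 h at 37 °C before the test compound was added as a DMSO solution at a range of concentrations. MTT staining was done after 24, 48 and 72 h. Absorbance was read at 490 nm against a negative control. IC50 was the concentration giving 50% cell death, taken from a plot of concentration versus % viability. Camptothecin served as positive control.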"}, "[2]": {"system": "K562", "assay": "Cytotoxicity against human K562 cells after 24 to 72 hrs by MTT assay", "procedure,_shortened": "as §1"}, "[3]": {"system": "HeLa", "assay": "Cytotoxicity against human HeLa cells after 24 to 72 hrs by MTT assay", "procedure,_shortened": "as §1"}, "[4]": {"system": "DU-145", "assay": "Cytotoxicity against human DU145 cells after 24 to 72 hrs by MTT assay", "procedure,_shortened": "as §1"}}, "data": [{"smiles": "CO[C@H]1C=C2[C@@](OC)(C[C@H]3[C@@H]([C@@H](OC(C)=O)[C@H](OC(C)=O)[C@@]4(O)C(C)(C)CC[C@H](OC(C)=O)[C@]34C)[C@]2(C)O)O1", "values": [{"measurement": "IC50", "setting": "[1]", "value": 11.5, "unit": "µM"}, {"measurement": "IC50", "setting": "[2]", "value": 9.2, "unit": "µM"}, {"measurement": "IC50", "setting": "[3]", "value": "> 50", "unit": "µM"}, {"measurement": "IC50", "setting": "[4]", "value": "> 50", "unit": "µM"}]}, {"smiles": "CCO[C@]1(C)[C@@H]2[C@@H](OC(C)=O)[C@H](OC(C)=O)[C@@]3(O)C(C)(C)CC[C@H](OC(C)=O)[C@]3(C)[C@H]2C[C@]12C(=O)O[C@@H]1O[C@@H]12", "values": [{"measurement": "IC50", "setting": "[1]", "value": "> 50", "unit": "µM"}, {"measurement": "IC50", "setting": "[2]", "value": 9.9, "unit": "µM"}, {"measurement": "IC50", "setting": "[3]", "value": 12.1, "unit": "µM"}, {"measurement": "IC50", "setting": "[4]", "value": 17.1, "unit": "µM"}]}, {"smiles": "CC(=O)O[C@H]1[C@@H]2OC(=O)[C@@H]3c4ccoc4C[C@@H]([C@@H]23)[C@@]2(C)[C@@H](O)CCC(C)(C)[C@]12O", "values": [{"measurement": "IC50", "setting": "[1]", "value": 8, "unit": "µM"}, {"measurement": "IC50", "setting": "[2]", "value": "> 50", "unit": "µM"}, {"measurement": "IC50", "setting": "[3]", "value": "> 50", "unit": "µM"}, {"measurement": "IC50", "setting": "[4]", "value": 12, "unit": "µM"}]}, {"smiles": "CC[C@@]1(O)C(=O)OCc2c1cc1n(c2=O)Cc2cc3ccccc3nc2-1", "note": "[CAMPTOTHECIN]", "values": [{"measurement": "IC50", "setting": "[1]", "value": 0.6, "unit": "µM"}, {"measurement": "IC50", "setting": "[2]", "value": 0.4, "unit": "µM"}, {"measurement": "IC50", "setting": "[3]", "value": 0.5, "unit": "µM"}, {"measurement": "IC50", "setting": "[4]", "value": 0.8, "unit": "µM"}]}]}
